One data set deals with J774.A1. The data set is described as follows: Cytotoxicity against J774A.1 cells assessed as reduction in cell viability at 31.3 microg/ml. The note with it: mouse, dose 31.3 µg/ml. It is filed as toxicity, cell-based. The gist of the method:
(§1)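 Cells in DMEM with 10% FBS and 1% Pen/Strep, seeded at 10,000 cells/well and held overnight at 37 °C, 5% CO2. Compounds added at final 31.3-0.12 µg/mL (0.05% DMSO vehicle) for 24 h. Resazurin then added for 6 h; fluorescence read at ex 560/em 590. Triton X-100 1% as positive control; values normalized to vehicle. Run in quadruplicate.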

The next data set has as its system HEK293. The data set is described as follows: Cytotoxicity against human HEK-293 cells assessed as reduction in cell viability at 31.3 microg/ml. The note with it: dose 31.3 µg/ml. It is filed as toxicity, cell-based. The gist of the method:
as §1

For data set [1], the system named is Candida albicans. Briefly: Antifungal activity against Candida albicans ATCC 10231 assessed as fungal growth inhibition by double dilution method. The class given is functional. The gist of the method: (§2)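 Broth microdilution after CLSI M27-A3/M38-A2 with minor changes. Single colony grown overnight in YPD at 35 °C, 200 rpm. Compound final range 0.06-31.3 µg/mL; incubated 48 h at 35 °C.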

Data set [2] has as its system Candida albicans. Briefly: Antifungal activity against Candida albicans ATCC 64124 assessed as fungal growth inhibition by double dilution method. The class given is functional. The method, boiled down: (§3)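 Broth microdilution after CLSI M27-A3/M38-A2 with minor modifications. A single colony was grown overnight in YPD at 35 °C with shaking at 200 rpm. Cells were mixed 1:1 with compound (final 0.06-31.3 µg/mL, from DMSO stocks) and incubated 48 h at 35 °C.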

For data set [3], the system named is Candida albicans. The data set is described as follows: Antifungal activity against itraconazole/fluconazole susceptible Candida albicans ATCC MYA-2876 assessed as fungal growth inhibition by double dilution method. It is filed as functional. The method, boiled down: as §3
The test system of data set [4] is Candida albicans. The data set is described as follows: Antifungal activity against itraconazole/fluconazole resistant Candida albicans ATCC 90819 assessed as fungal growth inhibition by double dilution method. It is filed as functional. The gist of the method:
as §3

The test system of data set [5] is Candida albicans. Briefly: Antifungal activity against itraconazole/fluconazole susceptible Candida albicans ATCC MYA-2310 assessed as fungal growth inhibition by double dilution method. It is filed as functional. The method, boiled down:
as §3

The test system of data set [6] is Candida albicans. The data set is described as follows: Antifungal activity against itraconazole/fluconazole resistant Candida albicans ATCC MYA-1237 assessed as fungal growth inhibition by double dilution method. The class given is functional. The gist of the method: as §3
Data set [7] deals with Candida albicans. The data set is described as follows: Antifungal activity against itraconazole/fluconazole resistant Candida albicans ATCC MYA-1003 assessed as fungal growth inhibition by double dilution method. It is filed as functional. The gist of the method:
as §3

The test system of data set [8] is Nakaseomyces glabratus. The data set is described as follows: Antifungal activity against Candida glabrata ATCC 2001 assessed as fungal growth inhibition by double dilution method. The class given is functional. The method, boiled down:
as §2

The test system of the next data set is Pichia kudriavzevii. Briefly: Antifungal activity against Pichia kudriavzevii ATCC 6258 assessed as fungal growth inhibition by double dilution method. The class given is functional. The method, boiled down: as §2
Data set [9] concerns Nakaseomyces glabratus. Briefly: Antifungal activity against Candida glabrata ATCC 22019 assessed as fungal growth inhibition by double dilution method. It is filed as functional. The gist of the method:
as §2

In data set [10] the test system is [Candida] auris. The data set is described as follows: Antifungal activity against Candida auris AR Bank # 0384 assessed as fungal growth inhibition by double dilution method. It is filed as functional. The note with it: Candidozyma auris. The gist of the method:
as §2

Data set [11] relates to [Candida] auris. Briefly: Antifungal activity against Candida auris AR Bank # 0390 assessed as fungal growth inhibition by double dilution method. The class given is functional. Conditions: Candidozyma auris. The gist of the method: as §2
The test system of another data set is Cryptococcus neoformans. The data set is described as follows: Antifungal activity against Cryptococcus neoformans ATCC MYA-895 assessed as fungal growth inhibition by double dilution method. It is filed as functional. The method, boiled down:
as §2

Another data set concerns Aspergillus terreus. Briefly: Antifungal activity against Aspergillus terreus ATCC MYA-3633 assessed as fungal growth inhibition by double dilution method. It is filed as functional.
The test system of data set [12] is Aspergillus fumigatus. Briefly: Antifungal activity against Aspergillus fumigatus NRRL 163 assessed as fungal growth inhibition by double dilution method. The class given is functional.
A further data set concerns Aspergillus flavus. The data set is described as follows: Antifungal activity against Aspergillus flavus ATCC MYA-3631 assessed as fungal growth inhibition by double dilution method. The class given is functional.
The subject of another data set is Aspergillus nidulans. Briefly: Antifungal activity against Aspergillus nidulans ATCC 38163 assessed as fungal growth inhibition by double dilution method. It is filed as functional.
Data set [13] has as its system Aspergillus fumigatus. Briefly: Antifungal activity against Aspergillus fumigatus NRRL 5109 assessed as fungal growth inhibition by double dilution method. It is filed as functional.
Data set [14] deals with Aspergillus fumigatus. Briefly: Antifungal activity against Aspergillus fumigatus NRRL 6113 assessed as fungal growth inhibition by double dilution method. It is filed as functional.

In brackets after ≈: the same amount, converted by molar mass.

For the molecule `C[C@@H](c1ncncc1F)[C@](O)(Cn1cncn1)c1ccc(F)cc1F` [VORICONAZOLE], the Activity result with J774.A1 and with HEK293 was “Non-Toxic” throughout.

Broadly, the MIC is the smallest concentration in the dilution series that meets the test's criterion for growth inhibition. On to `O=C(NNc1ccc(F)cc1)c1cccc(F)n1`, for which the MIC in the data set with Candida albicans [1] worked out at 0.24 µg/mL (≈ 0.963 µM); with Candida albicans [2], 0.98 µg/mL (≈ 3.93 µM); in the data set with Candida albicans [3], 1.95 µg/mL (≈ 7.82 µM); in the data set with Candida albicans [4], 1.95 µg/mL (≈ 7.82 µM); with Candida albicans [5] it was 3.9 µg/mL (≈ 15.6 µM); in the data set with Candida albicans [6] it was 1.95 µg/mL (≈ 7.82 µM). Further, the MIC in the data set on Candida albicans [7] turned out to be 0.98 µg/mL (≈ 3.93 µM); in the data set on Nakaseomyces glabratus [8], 15.6 µg/mL (≈ 62.6 µM); with Pichia kudriavzevii, 0.49 µg/mL (≈ 1.97 µM); in the data set with Nakaseomyces glabratus [9] it was 3.9 µg/mL (≈ 15.6 µM); in data set [Candida] auris [10], 1.95 µg/mL (≈ 7.82 µM); in [Candida] auris [11], 0.98 µg/mL (≈ 3.93 µM). For the same molecule, the MIC with Cryptococcus neoformans was determined as 0.49 µg/mL (≈ 1.97 µM); in the data set with Aspergillus terreus, 1.95 µg/mL (≈ 7.82 µM); in the data set on Aspergillus fumigatus [12], 31.3 µg/mL (≈ 126 µM); in the data set with Aspergillus flavus it was 7.8 µg/mL (≈ 31.3 µM); in the data set with Aspergillus nidulans, 0.98 µg/mL (≈ 3.93 µM); in the data set on Aspergillus fumigatus [13], 15.6 µg/mL (≈ 62.6 µM). For the same molecule, in the data set with Aspergillus fumigatus [14], the MIC is 15.6 µg/mL (≈ 62.6 µM).

Turning to `COc1cccc(NNC(=O)c2ccc(Br)cn2)c1`, the MIC with Candida albicans [1] was determined as 0.98 µg/mL (≈ 3.04 µM); in the data set with Candida albicans [2] it was 3.9 µg/mL (≈ 12.1 µM); in the data set on Candida albicans [3] it was 0.98 µg/mL (≈ 3.04 µM); with Candida albicans [4], 1.95 µg/mL (≈ 6.05 µM); with Candida albicans [5], 3.9 µg/mL (≈ 12.1 µM); in the data set with Candida albicans [6], 0.98 µg/mL (≈ 3.04 µM). For the same molecule, the MIC amounted to 3.9 µg/mL (≈ 12.1 µM) in the data set on Candida albicans [7]; 3.9 µg/mL (≈ 12.1 µM) in the data set with Nakaseomyces glabratus [8]; 0.24 µg/mL (≈ 0.745 µM) in the data set with Pichia kudriavzevii; 1.95 µg/mL (≈ 6.05 µM) in the data set with Nakaseomyces glabratus [9]; 0.98 µg/mL (≈ 3.04 µM) in [Candida] auris [10]; 1.95 µg/mL (≈ 6.05 µM) in [Candida] auris [11]. Also, the MIC with Cryptococcus neoformans was 0.49 µg/mL (≈ 1.52 µM); with Aspergillus terreus it was 1.95 µg/mL (≈ 6.05 µM); with Aspergillus fumigatus [12], over 31.3 µg/mL; in the data set on Aspergillus flavus, over 31.3 µg/mL; with Aspergillus nidulans it was 3.9 µg/mL (≈ 12.1 µM); with Aspergillus fumigatus [13], 15.6 µg/mL (≈ 48.4 µM). Also, the MIC in the data set on Aspergillus fumigatus [14] is over 31.3 µg/mL.

In the case of `COc1ccc(NNC(=O)c2cccc(F)n2)cc1`, the MIC with Candida albicans [1] turned out to be 0.24 µg/mL (≈ 0.919 µM); in the data set with Candida albicans [2], 1.95 µg/mL (≈ 7.46 µM); in the data set with Candida albicans [3] it was 0.98 µg/mL (≈ 3.75 µM); in the data set on Candida albicans [4], 1.95 µg/mL (≈ 7.46 µM); with Candida albicans [5], 0.98 µg/mL (≈ 3.75 µM); in the data set with Candida albicans [6] it was 0.98 µg/mL (≈ 3.75 µM). For the same molecule, the MIC in the data set with Candida albicans [7] was determined as 0.98 µg/mL (≈ 3.75 µM); with Nakaseomyces glabratus [8] it was 0.98 µg/mL (≈ 3.75 µM); with Pichia kudriavzevii it was 0.49 µg/mL (≈ 1.88 µM); in the data set with Nakaseomyces glabratus [9], 7.8 µg/mL (≈ 29.9 µM); in data set [Candida] auris [10], 1.95 µg/mL (≈ 7.46 µM); in data set [Candida] auris [11], 1.95 µg/mL (≈ 7.46 µM). Moreover, the MIC was 0.24 µg/mL (≈ 0.919 µM) in the data set on Cryptococcus neoformans; 15.6 µg/mL (≈ 59.7 µM) in the data set with Aspergillus terreus; over 31.3 µg/mL with Aspergillus fumigatus [12]; over 31.3 µg/mL with Aspergillus flavus; 1.95 µg/mL (≈ 7.46 µM) in the data set on Aspergillus nidulans; over 31.3 µg/mL in the data set on Aspergillus fumigatus [13]. In addition, the MIC with Aspergillus fumigatus [14] was 15.6 µg/mL (≈ 59.7 µM).

The record behind these values is ChEMBL document CHEMBL5329156, “Discovery and development of novel substituted monohydrazides as potent antifungal agents” (RSC Med Chem, 2023).
